Measured values taken from ChEMBL document CHEMBL4334465, “SAR Studies on Aromatic Acylhydrazone-Based Inhibitors of Fungal Sphingolipid Synthesis as Next-Generation Antifungal Agents” (J Med Chem, 2019).
In brackets after ≈: the same amount, converted by molar mass.

Columns and labels:
Pichia kudriavzevii [1] = test: Antifungal activity against Candida krusei 6258 assessed as FICI in presence of voriconazole; type: functional
In short: (§1)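 Checkerboard combination scored by fractional inhibitory concentration index. Acylhydrazone serially diluted 16 to 0.015 μg/mL (11 dilutions). Partner drug in seven dilutions: fluconazole 12 to 0.19 μg/mL, amphotericin B 5 to 0.078 μg/mL, caspofungin, itraconazole or voriconazole 8 to 0.007 μg/mL.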

Cryptococcus neoformans [2] = test: Fungicidal activity against Cryptococcus neoformans H99 measured after 72 hrs by time-kill assay; type: functional, var grubii H99
In short: (§2)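 Overnight C. neoformans washed in PBS and resuspended in HEPES-buffered YNB, pH 7.4. 2 × 10⁴ cells exposed to a range of drug concentrations in 10 mL with 0.5% DMSO final, at 37°C, 5% CO₂, shaking at 200 rpm. Aliquots sampled over 96 h, diluted and plated on YPD; CFU counted after 48 h at 30°C.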

[Candida] auris [3] = Antifungal activity against Candida auris measured after 24 to 72 hrs; type: functional; conditions: Candidozyma auris
In short: (§3)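 Modified CLSI broth microdilution with inoculum per M27A3. Compounds were serially diluted 32 to 0.03 μg/mL. Media: C. neoformans in HEPES-buffered YNB without amino acids (pH 7.0, 2% glucose); Candida strains in YNB without ammonium sulfate or amino acids plus 1% asparagine (pH 7.0, 2% glucose); A. fumigatus in RPMI (pH 7.0, 2% glucose).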

[Candida] auris [4] = Antifungal activity against Candida auris assessed as FICI in presence of caspofungin; type: functional, Candidozyma auris; in short: as §1
Pichia kudriavzevii [5] = test: Antifungal activity against fluconazole-resistant Candida krusei assessed as FICI in presence of voriconazole; type: functional
In short: (§4)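 Checkerboard in 96-well plate. Test compound diluted 16 to 0.015 μg/mL (11 dilutions) against the partner drug in seven dilutions: fluconazole 12 to 0.19 μg/mL, caspofungin, itraconazole or voriconazole 8 to 0.007 μg/mL. Fractional inhibitory concentration index (FICI) calculated from the combinations.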

Candida albicans [6] = test: Antifungal activity against Candida albicans assessed as FICI in presence of caspofungin; type: functional; in short: as §1
Cryptococcus neoformans [7] = test: Antifungal activity against Cryptococcus neoformans H99 measured after 24 to 72 hrs; type: functional; conditions: var grubii H99; in short: as §3
Cryptococcus neoformans [8] = test: Antifungal activity against Cryptococcus neoformans H99 assessed as FICI in presence of amphotericin B; type: functional, var grubii H99; in short: as §1
Candida albicans [9] = test: Antifungal activity against Candida albicans measured after 24 to 72 hrs; type: functional; in short: as §3
Pichia kudriavzevii [10] = test: Antifungal activity against Candida krusei 6258 assessed as FICI in presence of caspofungin; type: functional; in short: as §1
[Candida] auris [11] = Antifungal activity against Candida auris assessed as FICI in presence of voriconazole; type: functional, Candidozyma auris; in short: as §1
[12] = Selectivity index, ratio of LD50 for human A549 cells to MIC80 for Cryptococcus neoformans H99; type: toxicity; conditions: read-out: Selectivity Index
In short: (§5)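 SI = LD₅₀/MIC₈₀. Cytotoxicity: A549 or HepG2 cells (DMEM, 10% FBS, passage 7, 10⁵ cells/well) adhered 14 h, then exposed to 0.03–128 μg/mL for 24 or 48 h at 37°C, 5% CO₂; MTT 4 h, formazan dissolved in DMSO, read at 570 nm. MIC₈₀ against C. neoformans from broth microdilution in HEPES-buffered YNB, pH 7.0.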

HepG2 = test: Cytotoxicity against human HepG2 cells after 24 to 48 hrs by MTT assay; type: functional; conditions: read-out: LD50 (the source's name)
In short: (§6)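 A549 and HepG2 kept in DMEM with 10% FBS and 1% pen-strep. At passage 7, seeded at 10⁵ cells/well and allowed to adhere 14 h. Compound added at 0.03–128 μg/mL, untreated wells as controls. Incubation 37°C, 5% CO₂ for 24 or 48 h. MTT (5 mg/mL in PBS) added for 4 h, formazan dissolved in DMSO, OD570.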

Pichia kudriavzevii [13] = test: Antifungal activity against Candida krusei 6258 assessed as FICI in presence of fluconazole; type: functional; in short: as §1
Pichia kudriavzevii [14] = test: Antifungal activity against fluconazole-resistant Candida krusei assessed as FICI in presence of caspofungin; type: functional; in short: as §4
Cryptococcus neoformans [15] = test: Fungicidal activity against Cryptococcus neoformans H99 measured up to 96 hrs by time-kill assay; type: functional, organism-based; conditions: var grubii H99; in short: as §2
Candida parapsilosis [16] = test: Antifungal activity against Candida parapsilosis assessed as FICI in presence of itraconazole; type: functional; in short: as §1
Candida parapsilosis [17] = test: Antifungal activity against Candida parapsilosis assessed as FICI in presence of fluconazole; type: functional; in short: as §1
Aspergillus fumigatus [18] = test: Antifungal activity against Aspergillus fumigatus measured after 24 to 72 hrs; type: functional; in short: as §3
Aspergillus fumigatus [19] = test: Antifungal activity against Aspergillus fumigatus assessed as FICI in presence of itraconazole; type: functional; in short: as §1
Candida albicans [20] = test: Antifungal activity against Candida albicans assessed as FICI in presence of voriconazole; type: functional; in short: as §1
Aspergillus fumigatus [21] = test: Antifungal activity against Aspergillus fumigatus assessed as FICI in presence of voriconazole; type: functional; in short: as §1
Candida parapsilosis [22] = test: Antifungal activity against Candida parapsilosis assessed as FICI in presence of voriconazole; type: functional; in short: as §1
Pichia kudriavzevii [23] = test: Antifungal activity against fluconazole-resistant Candida krusei assessed as FICI in presence of fluconazole; type: functional; in short: as §4
Cryptococcus neoformans [24] = test: Antifungal activity against Cryptococcus neoformans H99 assessed as FICI in presence of voriconazole; type: functional, var grubii H99; in short: as §1
Cryptococcus neoformans [25] = test: Antifungal activity against Cryptococcus neoformans H99 assessed as FICI in presence of fluconazole; type: functional, var grubii H99; in short: as §1
Candida parapsilosis [26] = test: Antifungal activity against Candida parapsilosis measured after 24 to 72 hrs; type: functional; conditions: Lodderomyces parapsilosis; in short: as §3
[27] = Selectivity index, ratio of LD50 for human HepG2 cells to MIC80 for Cryptococcus neoformans H99; type: toxicity; conditions: read-out: Selectivity Index; in short: as §5
Aspergillus fumigatus [28] = test: Antifungal activity against Aspergillus fumigatus assessed as FICI in presence of fluconazole; type: functional; in short: as §1
Candida albicans [29] = test: Antifungal activity against Candida albicans assessed as FICI in presence of itraconazole; type: functional; in short: as §1
Pichia kudriavzevii [30] = test: Antifungal activity against multi-drug resistant Candida krusei measured after 24 to 72 hrs; type: functional
In short: (§7)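 MIC by modified CLSI broth microdilution. Candida strains grown in YNB without ammonium sulfate or amino acids with 1% asparagine, pH 7.0, 2% glucose. Inoculum per CLSI M27A3. Compound serially diluted 32 to 0.03 μg/mL. Incubation 37°C, 5% CO₂, 24–72 h, then OD450. MIC80 taken as the lowest concentration giving 80% growth inhibition versus untreated control.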

Cryptococcus neoformans [31] = test: Antifungal activity against Cryptococcus neoformans H99 assessed as FICI in presence of itraconazole; type: functional, var grubii H99; in short: as §1
Candida parapsilosis [32] = test: Antifungal activity against Candida parapsilosis assessed as FICI in presence of caspofungin; type: functional; in short: as §1
Candida albicans [33] = test: Antifungal activity against Candida albicans assessed as FICI in presence of fluconazole; type: functional; in short: as §1
[Candida] auris [34] = Antifungal activity against Candida auris assessed as FICI in presence of fluconazole; type: functional, Candidozyma auris; in short: as §1
Pichia kudriavzevii [35] = test: Antifungal activity against Candida krusei 6258 assessed as FICI in presence of itraconazole; type: functional; in short: as §1
Pichia kudriavzevii [36] = test: Antifungal activity against Candida krusei measured after 24 to 72 hrs; type: functional; in short: as §7
A549 = test: Cytotoxicity against human A549 cells after 24 to 48 hrs by MTT assay; type: functional; conditions: read-out: LD50 (the source's name); in short: as §6
Pichia kudriavzevii [37] = test: Antifungal activity against fluconazole-resistant Candida krusei assessed as FICI in presence of itraconazole; type: functional; in short: as §4
[Candida] auris [38] = Antifungal activity against Candida auris assessed as FICI in presence of itraconazole; type: functional, Candidozyma auris; in short: as §1

| SMILES | fractional inhibitory concentration index (FICI) (Pichia kudriavzevii [1]) | MFC100 (Cryptococcus neoformans [2]) | MIC80 ([Candida] auris [3]) | fractional inhibitory concentration index (FICI) ([Candida] auris [4]) | fractional inhibitory concentration index (FICI) (Pichia kudriavzevii [5]) | fractional inhibitory concentration index (FICI) (Candida albicans [6]) | MIC80 (Cryptococcus neoformans [7]) | fractional inhibitory concentration index (FICI) (Cryptococcus neoformans [8]) | MIC80 (Candida albicans [9]) | fractional inhibitory concentration index (FICI) (Pichia kudriavzevii [10]) | fractional inhibitory concentration index (FICI) ([Candida] auris [11]) | selectivity ratio [12] | CC50 (HepG2) | fractional inhibitory concentration index (FICI) (Pichia kudriavzevii [13]) | fractional inhibitory concentration index (FICI) (Pichia kudriavzevii [14]) | Activity (Cryptococcus neoformans [15]) | fractional inhibitory concentration index (FICI) (Candida parapsilosis [16]) | fractional inhibitory concentration index (FICI) (Candida parapsilosis [17]) | MIC80 (Aspergillus fumigatus [18]) | fractional inhibitory concentration index (FICI) (Aspergillus fumigatus [19]) | also measured |
| --- | --- | --- | --- | --- | --- | --- | --- | --- | --- | --- | --- | --- | --- | --- | --- | --- | --- | --- | --- | --- | --- |
| O=C(N/N=C/c1cc(Br)ccc1O)c1ccc(Br)cc1Br | 1.06 | 0.06 µg/mL (≈ 0.126 µM) | > 16 µg/mL | 2 | 1.063 | 0.502 | 0.06 µg/mL (≈ 0.126 µM) | 0.086 | > 16 µg/mL | 1.002 | 1.125 | 1070 | 64 µg/mL (≈ 134 µM) | 1.002 | 2 | Dose-dependent effect | 2.098 | 1.015 | > 16 µg/mL | 0.484 | fractional inhibitory concentration index (FICI) (Candida albicans [20]): 0.256; fractional inhibitory concentration index (FICI) (Aspergillus fumigatus [21]): 0.515; fractional inhibitory concentration index (FICI) (Candida parapsilosis [22]): 0.135; fractional inhibitory concentration index (FICI) (Pichia kudriavzevii [23]): 2; fractional inhibitory concentration index (FICI) (Cryptococcus neoformans [24]): 0.072; fractional inhibitory concentration index (FICI) (Cryptococcus neoformans [25]): 0.065; MIC80 (Candida parapsilosis [26]): 8 µg/mL (≈ 16.8 µM); selectivity ratio [27]: 1070; fractional inhibitory concentration index (FICI) (Aspergillus fumigatus [28]): 2; fractional inhibitory concentration index (FICI) (Candida albicans [29]): 0.128; MIC80 (Pichia kudriavzevii [30]): > 16 µg/mL; fractional inhibitory concentration index (FICI) (Cryptococcus neoformans [31]): 0.072; fractional inhibitory concentration index (FICI) (Candida parapsilosis [32]): 1.5; fractional inhibitory concentration index (FICI) (Candida albicans [33]): 2; fractional inhibitory concentration index (FICI) ([Candida] auris [34]): 2; fractional inhibitory concentration index (FICI) (Pichia kudriavzevii [35]): 2.015; MIC80 (Pichia kudriavzevii [36]): 8 µg/mL (≈ 16.8 µM); CC50 (A549): 64 µg/mL (≈ 134 µM); fractional inhibitory concentration index (FICI) (Pichia kudriavzevii [37]): 0.375; fractional inhibitory concentration index (FICI) ([Candida] auris [38]): 1.016 |
| O=C(N/N=C/c1ccc(Br)cc1O)c1ccc(Br)cc1Br | 1.25 | 0.06 µg/mL (≈ 0.126 µM) | > 16 µg/mL | 2 | 0.281 | 0.502 | 0.06 µg/mL (≈ 0.126 µM) | 0.086 | > 16 µg/mL | 2 | 1.016 | 1070 | 128 µg/mL (≈ 268 µM) | 2 | 2 | Dose-dependent effect | 0.124 | 1.002 | > 16 µg/mL | 0.484 | fractional inhibitory concentration index (FICI) (Candida albicans [20]): 0.256; fractional inhibitory concentration index (FICI) (Aspergillus fumigatus [21]): 0.515; fractional inhibitory concentration index (FICI) (Candida parapsilosis [22]): 0.076; fractional inhibitory concentration index (FICI) (Pichia kudriavzevii [23]): 2; fractional inhibitory concentration index (FICI) (Cryptococcus neoformans [24]): 0.072; fractional inhibitory concentration index (FICI) (Cryptococcus neoformans [25]): 0.065; MIC80 (Candida parapsilosis [26]): 8 µg/mL (≈ 16.8 µM); selectivity ratio [27]: 2130; fractional inhibitory concentration index (FICI) (Aspergillus fumigatus [28]): 2; fractional inhibitory concentration index (FICI) (Candida albicans [29]): 0.128; fractional inhibitory concentration index (FICI) (Cryptococcus neoformans [31]): 0.072; fractional inhibitory concentration index (FICI) (Candida parapsilosis [32]): 2; fractional inhibitory concentration index (FICI) (Candida albicans [33]): 0.625; fractional inhibitory concentration index (FICI) ([Candida] auris [34]): 2; fractional inhibitory concentration index (FICI) (Pichia kudriavzevii [35]): 1.063; MIC80 (Pichia kudriavzevii [36]): > 16 µg/mL; CC50 (A549): 64 µg/mL (≈ 134 µM); fractional inhibitory concentration index (FICI) (Pichia kudriavzevii [37]): 0.252; fractional inhibitory concentration index (FICI) ([Candida] auris [38]): 0.508 |
